Results on twelve compounds are retold here after ChEMBL document CHEMBL3414564, “3'-functionalized adamantyl cannabinoid receptor probes” (J Med Chem, 2015).

For assay [1], the target named is T1, Cannabinoid receptor 1 (Rattus norvegicus, UniProt P20272). As to the kind of experiment: Displacement of [3H]CP-55,940 from CB1 receptor in rat brain membranes. The class given is cell membranes, Membrane. The method in brief: (§1)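 Competition binding against [3H]CP-55,940 on rat brain membranes (CB1) or on membranes of HEK293 cells expressing mouse or human CB2. IC50 by nonlinear regression, converted to Ki. For isothiocyanates the value is an apparent Ki (Ki*), which depends on pretreatment time. Triplicate points; mean of three independent experiments.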
T1 sequence (P20272 whole entry): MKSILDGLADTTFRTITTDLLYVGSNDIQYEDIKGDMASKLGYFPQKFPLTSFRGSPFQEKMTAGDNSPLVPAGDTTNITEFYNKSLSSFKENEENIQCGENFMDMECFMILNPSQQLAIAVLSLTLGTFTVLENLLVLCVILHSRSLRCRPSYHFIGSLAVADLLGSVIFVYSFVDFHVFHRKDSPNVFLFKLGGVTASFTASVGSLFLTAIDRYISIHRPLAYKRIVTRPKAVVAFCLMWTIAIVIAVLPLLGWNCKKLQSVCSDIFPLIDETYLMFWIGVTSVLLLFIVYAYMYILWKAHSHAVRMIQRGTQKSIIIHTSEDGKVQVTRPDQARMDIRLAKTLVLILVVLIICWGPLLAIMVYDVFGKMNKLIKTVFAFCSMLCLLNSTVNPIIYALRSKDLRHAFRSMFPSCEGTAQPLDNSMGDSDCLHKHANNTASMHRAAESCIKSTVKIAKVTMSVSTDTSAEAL
A general note: Loss of bound radioactivity is the signal in a displacement assay; it reports binding, not function.

The target of assay [2] is T2, Cannabinoid receptor 2 (Homo sapiens, UniProt P34972). As to the kind of experiment: Displacement of [3H]CP-55,940 from human CB2 receptor expressed in HEK293 cell membranes. The method in brief:
as §1

The target in assay [3] is Cannabinoid receptor 2 (Mus musculus, UniProt P47936). Put plainly: Displacement of [3H]CP-55,940 from mouse CB2 receptor expressed in HEK293 cell membranes. The method in brief:
as §1

Assay [4] concerns the target T1, Cannabinoid receptor 1. Put plainly: Displacement of [3H]CP-55,940 from CB1 receptor in rat brain membranes incubated for 90 mins. In kind it is cell membranes, Membrane. The method in brief: (§2)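 Competition binding on rat brain membranes (CB1) against [3H]CP-55,940. Membranes were pretreated with the covalently reacting isothiocyanate ligand for the stated time (15, 30, 60 or 90 min) before the binding step. IC50 came from nonlinear regression and was converted to Ki. Values are reported as a time-dependent apparent Ki (Ki*).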

The target in assay [5] is Cannabinoid receptor 1 (Rattus norvegicus) (UniProt P20272). As to the kind of experiment: Agonist activity at rat CB1 receptor expressed in HEK293 cells assessed as inhibition of forskolin-induced cAMP accumulation incubated for 60 mins relative to 500 nM CP-55,940. The class given is functional, cell-based.
Cannabinoid receptor 1 (Rattus norvegicus), sequence (P20272 whole entry): as above
Assay [6] concerns the target T1, Cannabinoid receptor 1. Put plainly: Displacement of [3H]CP-55,940 from CB1 receptor in rat brain membranes incubated for 60 mins. The class given is cell membranes, Membrane. The method in brief: as §2
The target in assay [7] is T2, Cannabinoid receptor 2. Put plainly: Covalent binding affinity to human CB2 receptor expressed in HEK293 cell membranes assessed as covalent labeling at 10 times Ki level incubated for 30 mins at 37 degC followed by UV irradiation by [3H]CP-55,940 radioligand binding assay. The method in brief:
(§3)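 Membranes were incubated with azido ligand at 10× its Ki for 30 min at 37 °C with gentle agitation, then given UV at 254 nm for 1 min. They were washed twice with 1% BSA in TME and once with TME, and pelleted. A blank membrane sample was run in parallel. Bmax came from [3H]CP-55,940 saturation binding at 0.5–23.8 nM with 25 μg protein, 1 h at 30 °C. Nonspecific binding was taken with 4 μM unlabeled CP-55,940. Labeling % = (Bmax control − Bmax ligand)/Bmax control × 100.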

The target of assay [8] is T1, Cannabinoid receptor 1. Put plainly: Displacement of [3H]CP-55,940 from CB1 receptor in rat brain membranes incubated for 30 mins. In kind it is cell membranes, Membrane. The method in brief:
as §2

Assay [9] concerns the target Cannabinoid receptor 1 (Rattus norvegicus) (UniProt P20272). As to the kind of experiment: Binding affinity to CB1 receptor in rat brain membranes assessed as receptor occupancy at 10 times Ki level incubated for 60 mins by [3H]CP-55,940 radioligand binding assay. The class given is cell membranes. The following applies: Membrane. The method in brief:
(§4)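 Rat brain CB1 membranes were pretreated with isothiocyanate ligand at 10× its Ki at 37 °C for 15, 30 or 60 min. The control was 60 min without ligand. Unbound ligand was removed by BSA/TME washes and centrifugation. Bmax came from [3H]CP-55,940 saturation binding at 0.5–23.8 nM, 25 μg protein, 1 h at 30 °C, with 4 μM unlabeled CP-55,940 for nonspecific binding. Irreversible occupancy = percent Bmax reduction.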

In assay [10] the target is T1, Cannabinoid receptor 1. As to the kind of experiment: Displacement of [3H]CP-55,940 from CB1 receptor in rat brain membranes incubated for 15 mins. The class given is cell membranes, Membrane. The method in brief: as §2
Assay [11] has as its target Cannabinoid receptor 1 (Rattus norvegicus) (UniProt P20272). Put plainly: Covalent binding affinity to CB1 receptor in rat brain membranes assessed as covalent labeling at 10 times Ki level incubated for 30 mins at 37 degC followed by UV irradiation by [3H]CP-55,940 radioligand binding assay. The class given is cell membranes. The conditions noted are these: Membrane. The method in brief:
as §3

The target is the same in assay [12]. Put plainly: Irreversible binding affinity to CB1 receptor in rat brain membranes assessed as receptor occupancy at 10 times Ki level incubated for 15 mins by [3H]CP-55,940 radioligand binding assay. The class given is cell membranes. The conditions noted are these: Membrane. The method in brief:
as §4

The target is the same in assay [13]. As to the kind of experiment: Irreversible binding affinity to CB1 receptor in rat brain membranes assessed as receptor occupancy at 10 times Ki level incubated for 30 mins by [3H]CP-55,940 radioligand binding assay. The following applies: Membrane. The class given is cell membranes. The method in brief:
as §4

In assay [14] the target is T2, Cannabinoid receptor 2. As to the kind of experiment: Activity at human CB2 receptor expressed in HEK293 cells assessed as inhibition of forskolin-induced cAMP accumulation up to 3 uM incubated for 60 mins. The class given is functional, cell-based. The method in brief: (§5)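 Forskolin-stimulated cAMP in HEK293 cells stably expressing rCB1 or hCB2, detached non-enzymatically and washed in HBSS, 1000–1500 cells/well. Compound series given in stimulation buffer with 2 μM forskolin (final), 30 min at room temperature. Eu-cAMP tracer and anti-cAMP TR-FRET detection reagents were then added for 60 min at room temperature. EC50 by nonlinear regression; two independent experiments in triplicate.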

Assay [15] deals with T1, Cannabinoid receptor 1. Put plainly: Agonist activity at rat CB1 receptor expressed in HEK293 cells assessed as inhibition of forskolin-induced cAMP accumulation incubated for 60 mins. On the technique in general: Changes in cAMP serve as a functional read-out for many G protein-coupled receptors.
For assay [16], the target named is T2, Cannabinoid receptor 2. Put plainly: Inverse agonist activity at human CB2 receptor expressed in HEK293 cells assessed as inhibition of forskolin-induced cAMP accumulation incubated for 60 mins. In kind it is functional, cell-based. The method in brief: as §5
In assay [17] the target is T2, Cannabinoid receptor 2. Put plainly: Inverse agonist activity at human CB2 receptor expressed in HEK293 cells assessed as inhibition of forskolin-induced cAMP accumulation incubated for 60 mins relative to 500 nM CP-55,940. In kind it is functional, cell-based.

The source made the active and inactive calls. The calls are words filed in the database; no cut-off is given here.

T2 sequence (P34972 whole entry): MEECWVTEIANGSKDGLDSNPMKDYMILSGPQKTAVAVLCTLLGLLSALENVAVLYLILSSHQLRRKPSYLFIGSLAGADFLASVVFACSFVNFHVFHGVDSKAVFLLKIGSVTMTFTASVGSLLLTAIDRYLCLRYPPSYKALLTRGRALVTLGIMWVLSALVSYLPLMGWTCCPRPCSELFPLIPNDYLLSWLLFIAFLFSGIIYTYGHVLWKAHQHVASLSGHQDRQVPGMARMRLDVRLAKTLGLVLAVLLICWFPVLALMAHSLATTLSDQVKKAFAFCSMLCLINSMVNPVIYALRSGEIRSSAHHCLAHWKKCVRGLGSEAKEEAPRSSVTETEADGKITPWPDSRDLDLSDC
Cannabinoid receptor 2 (Mus musculus, UniProt P47936), sequence (P47936 whole entry): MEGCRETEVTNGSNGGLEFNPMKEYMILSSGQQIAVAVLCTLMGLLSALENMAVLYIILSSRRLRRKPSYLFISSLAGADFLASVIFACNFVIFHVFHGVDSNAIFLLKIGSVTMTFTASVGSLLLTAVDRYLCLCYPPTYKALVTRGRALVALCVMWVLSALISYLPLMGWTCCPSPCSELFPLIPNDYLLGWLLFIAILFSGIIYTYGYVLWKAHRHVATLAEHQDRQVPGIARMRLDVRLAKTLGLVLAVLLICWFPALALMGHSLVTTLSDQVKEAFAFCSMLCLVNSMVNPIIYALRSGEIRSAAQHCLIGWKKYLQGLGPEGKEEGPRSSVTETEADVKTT

`CC1(C)Oc2cc([C@]34CC5CC(C[C@@](CN)(C5)C3)C4)cc(O)c2[C@@H]2C[C@H](O)CC[C@H]21`: the Ki at Cannabinoid receptor 1 [1] (read-out: Ki), at Cannabinoid receptor 2 [2] (read-out: Ki) and on Cannabinoid receptor 2 [3] (read-out: Ki) was greater than 1000 nM each time.
A word on the Emax: it is the maximal effect, on the per cent scale that the assay sets. By EC50 is commonly meant the concentration that produces a half-maximal response. With `CC1(C)Oc2cc([C@]34CC5CC(C[C@@](N=C=S)(C5)C3)C4)cc(O)c2[C@@H]2C[C@H](O)CC[C@H]21`, the Ki at Cannabinoid receptor 1 [1] (read-out: Ki(app)) was 35.4 nM; at Cannabinoid receptor 1 [4] it was 35.7 nM; at Cannabinoid receptor 2 [2] (read-out: Ki(app)), 13.1 nM; at Cannabinoid receptor 1 [6] it was 35.4 nM; on Cannabinoid receptor 1 [8] it was 58.6 nM; on Cannabinoid receptor 2 [3] (read-out: Ki(app)) it was 31.7 nM. The same compound had a Ki at Cannabinoid receptor 1 [10] of 96 nM. For the same compound, the Emax in assay [5] came to 68%. Further, the Activity at Cannabinoid receptor 2 [7] is 25%; in assay [11], 54%; in assay [12], 26%; in assay [13], 54%. The result in assay [9] was Active. For the same compound, the outcome on Cannabinoid receptor 2 [14] was inactive. For the same compound, on Cannabinoid receptor 1 [15], the EC50 amounted to 12 nM.
Regarding `CC1(C)Oc2cc([C@]34CC5CC(C[C@@](C#N)(C5)C3)C4)cc(O)c2[C@@H]2C[C@H](O)CC[C@H]21`, the Ki was 45.8 nM at Cannabinoid receptor 1 [1] (read-out: Ki), 4.2 nM on Cannabinoid receptor 2 [2] (read-out: Ki) and 2.8 nM at Cannabinoid receptor 2 [3] (read-out: Ki). Besides, the results for the Emax (in assay [5]; at Cannabinoid receptor 2 [17]) were 82% and -93%, respectively. Also, the EC50 on Cannabinoid receptor 2 [16] was found to be 90.7 nM; on Cannabinoid receptor 1 [15] it was 95.2 nM.
In the case of `CC1(C)Oc2cc([C@]34CC5CC(C[C@@](N=[N+]=[N-])(C5)C3)C4)cc(O)c2[C@@H]2C[C@H](O)CC[C@H]21`, the values for the Ki at Cannabinoid receptor 1 [1] (read-out: Ki), on Cannabinoid receptor 2 [2] (read-out: Ki) and at Cannabinoid receptor 2 [3] (read-out: Ki) were 18.6 nM, 24.8 nM and 38.4 nM, respectively. Also, in [5], the Emax came out at 73%. The Activity on Cannabinoid receptor 2 [7] stood at 26%; in assay [11] it was 61%. The outcome at Cannabinoid receptor 2 [14] was inactive. For the same compound, the EC50 at Cannabinoid receptor 1 [15] was found to be 4.4 nM.
`CC1(C)Oc2cc(C34CC5CC(CC(C5)C3)C4)cc(O)c2[C@@H]2C[C@H](O)CC[C@H]21`: the Emax in assay [5] is 69%. At Cannabinoid receptor 2 [14], the result was inactive. For the same compound, at Cannabinoid receptor 1 [15], the EC50 turned out to be 2.7 nM.
As to `CC1(C)Oc2cc([C@]34CC5CC(C[C@@](CN=C=S)(C5)C3)C4)cc(O)c2[C@@H]2C[C@H](O)CC[C@H]21`, the figures for the Ki at Cannabinoid receptor 1 [1] (read-out: Ki(app)), at Cannabinoid receptor 2 [2] (read-out: Ki(app)) and on Cannabinoid receptor 2 [3] (read-out: Ki(app)) were 3 nM, 10.3 nM and 34.6 nM, respectively. The Emax in assay [5] was 94%; on Cannabinoid receptor 2 [17], -91%. For the same compound, the results for the EC50 on Cannabinoid receptor 2 [16] and at Cannabinoid receptor 1 [15] were greater than 400 nM and 0.8 nM, respectively. Moreover, the Activity on Cannabinoid receptor 2 [7] turned out to be 74%; in assay [11], 63%.
As for `CC1(C)Oc2cc([C@]34CC5CC(C[C@@](CN=[N+]=[N-])(C5)C3)C4)cc(O)c2[C@@H]2C[C@H](O)CC[C@H]21`, the Ki on Cannabinoid receptor 1 [1] (read-out: Ki) turned out to be 4.4 nM; at Cannabinoid receptor 2 [2] (read-out: Ki), 9.6 nM; on Cannabinoid receptor 2 [3] (read-out: Ki), 26.4 nM. Further, the Emax in assay [5] amounted to 45%. The Activity at Cannabinoid receptor 2 [7] amounted to 60%; in assay [11], 67%. Further, the result at Cannabinoid receptor 2 [14] was inactive. Moreover, the EC50 on Cannabinoid receptor 1 [15] is 2.4 nM.
With `CC1(C)Oc2cc([C@]34CC5CC(C[C@@](C(N)=O)(C5)C3)C4)cc(O)c2[C@@H]2C[C@H](O)CC[C@H]21`, the Ki at Cannabinoid receptor 1 [1] (read-out: Ki) came to 297 nM; at Cannabinoid receptor 2 [2] (read-out: Ki), 337 nM; at Cannabinoid receptor 2 [3] (read-out: Ki) it was 947 nM.
Turning to `COC(=O)N[C@]12CC3CC(C1)C[C@](c1cc(O)c4c(c1)OC(C)(C)[C@@H]1CC[C@@H](O)C[C@@H]41)(C3)C2`, the Ki on Cannabinoid receptor 1 [1] (read-out: Ki) was 29.1 nM; on Cannabinoid receptor 2 [2] (read-out: Ki), 8.4 nM; on Cannabinoid receptor 2 [3] (read-out: Ki), 2.1 nM. The Emax is 71% in assay [5] and -74% on Cannabinoid receptor 2 [17]. For the same compound, the results for the EC50 at Cannabinoid receptor 2 [16] and at Cannabinoid receptor 1 [15] were 15.8 nM and 1.6 nM, respectively.
For `CC1(C)Oc2cc([C@]34CC5CC(C[C@@](N)(C5)C3)C4)cc(O)c2[C@@H]2C[C@H](O)CC[C@H]21`, the Ki on Cannabinoid receptor 1 [1] (read-out: Ki), on Cannabinoid receptor 2 [2] (read-out: Ki) and on Cannabinoid receptor 2 [3] (read-out: Ki) was greater than 1000 nM each time.
On to `CC1(C)Oc2cc([C@]34CC5CC(C[C@@](CC#N)(C5)C3)C4)cc(O)c2[C@@H]2C[C@H](O)CC[C@H]21`, for which the Ki on Cannabinoid receptor 1 [1] (read-out: Ki) is 2.6 nM; at Cannabinoid receptor 2 [2] (read-out: Ki) it was 4.6 nM; at Cannabinoid receptor 2 [3] (read-out: Ki) it was 4.4 nM. Further, the Emax was 78% in assay [5] and -78% at Cannabinoid receptor 2 [17]. Further, the half-maximal effective concentration (EC50) turned out to be 83.1 nM at Cannabinoid receptor 2 [16] and 5.4 nM at Cannabinoid receptor 1 [15]. Moreover, the result (at Cannabinoid receptor 2 [7]; in assay [11]) was inactive.
In the case of `CC1(C)Oc2cc([C@]34CC5CC(C[C@@](C(=O)O)(C5)C3)C4)cc(O)c2[C@@H]2C[C@H](O)CC[C@H]21`, the Ki on Cannabinoid receptor 1 [1] (read-out: Ki), at Cannabinoid receptor 2 [2] (read-out: Ki) and at Cannabinoid receptor 2 [3] (read-out: Ki) was greater than 1000 nM in each case.
